Compounds with a hit are over-represented: about 2.3% of the library has one in this group of screens.
ADAM17 inh – ADAM17 inhibition, QFRET primary screen; P78536; recombinant ADAM17, EDANS/DABCYL FRET peptide cleavage; inhibition, % at 6.95 µM; 0.83% of 370,000 active; AID 720648;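 active = inhibition above the mean of compounds lying between control limits plus 3 SD, set per campaign, cut at about 8.5% in these data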;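 also: 0% = DMSO-only wells as the low control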
Target sequence (P78536 215-824 limits assumed): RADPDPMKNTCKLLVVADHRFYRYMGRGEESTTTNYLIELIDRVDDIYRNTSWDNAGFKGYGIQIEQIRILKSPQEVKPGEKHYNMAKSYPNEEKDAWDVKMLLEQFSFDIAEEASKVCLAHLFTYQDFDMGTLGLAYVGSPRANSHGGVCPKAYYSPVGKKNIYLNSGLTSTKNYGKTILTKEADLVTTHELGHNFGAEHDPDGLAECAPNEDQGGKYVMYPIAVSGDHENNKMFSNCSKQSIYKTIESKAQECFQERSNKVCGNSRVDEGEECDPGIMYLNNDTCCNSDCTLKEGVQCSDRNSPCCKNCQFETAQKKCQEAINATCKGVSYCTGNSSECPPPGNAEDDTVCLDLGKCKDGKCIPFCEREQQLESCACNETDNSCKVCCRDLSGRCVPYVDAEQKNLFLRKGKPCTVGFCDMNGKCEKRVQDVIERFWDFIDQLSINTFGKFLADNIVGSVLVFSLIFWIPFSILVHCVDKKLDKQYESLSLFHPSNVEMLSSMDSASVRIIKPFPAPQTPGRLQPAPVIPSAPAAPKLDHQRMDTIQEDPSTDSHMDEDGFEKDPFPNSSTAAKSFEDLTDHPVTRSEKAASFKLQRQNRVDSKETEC
ADAM10 inh – inhibits human ADAM10. recombinant ADAM10, EDANS/DABCYL FRET peptide cleavage, 3 h. AID 720582. inhibition, % at 7 µM. 0.62% of 370,000 active;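 active = inhibition above a per-campaign cutoff equal to the mean of compounds falling between control-based bounds plus 3 SD, cut at about 20% in these data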;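 also: 0% = DMSO wells while the 100% control is not disclosed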
PLCg1 inh – PLC-gamma1 (human) inhibition, primary screen. inhibition, % at 12.2 µM. purified PLC-gamma1, fluorogenic substrate, fluorescence. P19174. AID 720700. 0.84% of 370,000 active; in the data active = inhibition above about 9.5%
TbMetRS inhib – Trypanosoma brucei MetRS inhibition | inhibition, % at 11.9 µM | purified T. brucei MetRS, ATP depletion, Kinase-Glo luminescence | 0.4% of 360,000 active;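 active = inhibition above a per-plate cutoff of the control wells' mean inhibition plus 3 SD, cut at about 5.5% in these data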;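 also: 0% = DMSO wells median and 100% = median of wells with control inhibitor compound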
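System: purified T. brucei MetRS enzyme / Detection: Kinase-Glo luciferase luminescence reporting remaining unconsumed ATP / Medium: HEPES buffer with MgCl2, KCl, DTT, spermine, BSA, pyrophosphatase / Replication: singlicate, one well per compound / Evaluation: percent inhibition relative to median high and low control wells / Schedule: 2 h aminoacylation at 25 °C after 15 min preincubation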
PLC-beta3 inh – PLC-beta3 (human) inhibition, primary screen | AID 720704 | Purified PLC-beta3, fluorogenic substrate, fluorescence | 0.18% of 370,000 active | inhibition, % at 12.2 µM | Q01970; in the data active = inhibition above about 11%;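 also: 0% = median of compound wells on plate and 100% = full blocker control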
ADAM10 confirm – confirmation of inhibitors of human ADAM10; inhibition, % at 6.95 µM; shares compounds with ADAM10 inh; 1% of 2,100 active; ADAM10 QFRET peptide cleavage, EDANS fluorescence;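 active = inhibition above about 20% chosen separately for each screening run, limit read from the data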;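 also: 0% = DMSO wells and 100% = marimastat wells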
ADAM17 counter – counter-screen for ADAM10 exosite inhibitors: inhibitors of human ADAM17; ADAM17 QFRET peptide cleavage, EDANS fluorescence; shares compounds with ADAM10 inh; 0.5% of 2,100 active; inhibition, % at 6.95 µM; AID 743214;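 active = mean triplicate inhibition above the solvent-only control wells' mean plus 3 SD, cut at about 12% in these data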;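 also: 0% = DMSO wells and 100% = marimastat wells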
Numbers without * were called inactive; . = no result given; ! = not active in a repeat.

SMILES | ADAM17 inh | ADAM10 inh | PLCg1 inh | TbMetRS inhib | PLC-beta3 inh | ADAM10 confirm | ADAM17 counter
COc1ccccc1N1CCN(/N=C/C(Cl)=C/c2ccccc2)CC1 | 3.7 | 9.6 | 0.5 | -0.7 | -1.9 | . | .
Cc1cc(NS(=O)(=O)c2ccc(NC(=O)CSc3nc4ncc(Cl)cc4[nH]3)cc2)nc(C)n1 | -5.2 | -9.3 | 4.4 | 3.0 | -3.2 | . | .
CC(C)(C)S(=O)N1Cc2cc(C(=O)O)nc(-c3cccc(-c4cc5ccccc5o4)c3)c2[C@H]1CCO (some centres not stated) | -3.2 | -14.0 | -18.6 | -0.4 | -21.3 | . | .
CCCCc1cc(=O)oc2c(C)c(OCC(=O)N3C[C@H]4C[C@@H](C3)c3cccc(=O)n3C4)ccc12 | -19.9 | -69.2 | 1.4 | 1.4 | -1.4 | . | .
O=C1OCCN1C(=O)[C@H]1[C@H](c2ccccc2)C(c2ccccc2)=NN1c1ccccc1 | -56.6 | -225.3 | -232.6 | 0.4 | -302.4 | . | .
C=CCCC1CN(Cc2ccc(OC)cc2)S(=O)(=O)c2c(cccc2N2CCCCC2)O1 (configuration not stated) | -1.0 | -20.9 | 1.1 | . | -0.6 | . | .
COc1ccc(NC(=O)C(=O)NCCC2CCCCN2S(=O)(=O)c2ccccc2)cc1 (configuration not stated) | -0.9 | -8.5 | 4.4 | -0.5 | 4.3 | . | .
COC(=O)c1cc(NC(=O)CN(c2ccc(OC)cc2)S(=O)(=O)c2ccc(F)cc2)ccc1Cl | 8.6 | 22.0* | -1.7 | 0.2 | 0.8 | 9.6 | 2.3
CCCCn1c(NCc2cc(C)ccc2O)nc2ccccc21 | 6.3 | 23.1* | 7.0 | 0.9 | 7.8 | 2.8 | 0.7
COc1ccc(OC)c(Nc2nc(=O)c3cccnc3s2)c1 | . | . | . | -0.4 | . | . | .
CC(C)(C)c1ccc(C(=O)NCC(=O)N/N=C/c2cccs2)cc1 | -0.6 | 4.3 | 4.5 | -0.5 | -2.5 | . | .
CCOc1ccc(CC(=O)NNC(=S)Nc2ccccc2)cc1Br | 0.8 | 20.5* | -5.5 | -0.1 | -3.9 | 1.4 | -0.5
CN1C(=O)Cc2cc(S(=O)(=O)N3CCN(c4ccc(Cl)cc4)CC3)ccc21 | 7.9 | 21.0* | 7.1 | 0.1 | -5.0 | -0.7 | -0.1
O=C(COC(=O)C12CC3CC(CC(C3)C1)C2)NCc1ccccc1 | 2.0 | -8.5 | 6.9 | -0.2 | 2.2 | . | .
CCOc1cc(/C=N/NC(=O)COc2ccc(C)cc2)ccc1OC(=O)c1cccs1 | 4.0 | 21.1* | 0.7 | -0.8 | 3.9 | 10.1 | 2.5
C#CCN1C(=O)[C@]2(OCCC=C[C@H]2C)c2cc(OC)ccc21 | -6.0 | -14.0 | -2.3 | . | 4.1 | . | .
Cc1sc2c(c1C)CN(CCN1CCOCC1)CN2C(=O)c1ccccc1 | -1.9 | -8.5 | -21.1 | -0.2 | -31.1 | . | .
O=[N+]([O-])c1ccc(N2CCN(Cc3ccc4c(c3)OCO4)CC2)nc1 | -1.3 | 8.0 | -0.2 | 0.5 | -1.8 | . | .
CCC(C#Cc1ccccc1)N(C)C(N)=NC(=O)/C=C/c1ccccc1 (configuration not stated) | 0.0 | 0.0 | -1.2 | . | -3.4 | . | .
O=[N+]([O-])c1ccc(-c2nc(-c3cccs3)c(-c3cccs3)[nH]2)cc1 | 14.7* | 23.7* | -81.7 | 0.3 | -102.0 | 25.6* | 11.6*
COc1ccccc1OC(C)C(=O)Nc1nc(-c2ccc(S(=O)(=O)N3CCOCC3)cc2)cs1 (configuration not stated) | 6.5 | 21.1* | -16.2 | 0.1 | -21.3 | 8.8 | 3.3
O=C(Cc1noc2ccccc12)NNC(=S)Nc1ccccc1 | 5.8 | 20.5* | -1.8 | -0.3 | 0.2 | 4.7 | 0.9
COc1ccc(C2=NOC(C(=O)Nc3ccc4c(c3)OCO4)C2)cc1 (configuration not stated) | 3.8 | 22.1* | 3.5 | -0.7 | 0.4 | 2.9 | 1.5
Cc1ccc2c(=O)n3c(nc2c1)C(C)NC(=O)c1cccnc1-3 (configuration not stated) | -4.0 | -9.2 | -3.4 | 0.6 | 0.3 | . | .
CS(=O)(=O)N(CC(=O)Nc1ccccc1Sc1ccccc1)c1cccc(Br)c1 | 10.8* | 25.1* | 2.6 | -0.9 | -1.6 | 12.1 | 4.5
SMILES | ADAM17 inh | ADAM10 inh | PLCg1 inh | TbMetRS inhib | PLC-beta3 inh | ADAM10 confirm | ADAM17 counter
O=C(Nc1ccc([N+](=O)[O-])cc1)N1CCc2ccccc2C1 | 7.0 | 22.0* | 5.7 | 1.1 | 6.2 | -0.6 | 0.2
CN(C(=O)[C@@H](C1CC1)[C@@H](O)c1ccc2ccccc2c1)c1ccccc1 | 5.3 | 87.2* | 10.4* | . | 0.1 | -0.3 | 0.0
COc1ccc(N2C(=O)N3[C@H](c4ccc(Br)cc4)[C@@H]4C(=O)N(C(C)(C)C)C(=O)[C@@H]4[C@]3(Cc3ccccc3)C2=O)cc1 | 7.2 | 23.9* | 2.6 | -0.3 | 4.1 | 3.9 | 1.3
CCC(=O)Nc1ccc(S(=O)(=O)NCCc2ccccc2)cc1 | 4.8 | 2.9 | 6.6 | -0.5 | -0.8 | . | .
O=C(C1=C[C@H](c2csc3ccccc23)C[C@H](OCc2ccc(CO)cc2)O1)N1CCOCC1 | -0.7 | 89.0* | -4.3 | -0.1 | -3.2 | 0.6 | 0.3
O=C(Nc1ccc(S(=O)(=O)N2CCCCC2)cc1)c1ccccc1Cl | -0.5 | 6.2 | 1.6 | -0.6 | 2.5 | . | .
O=C(Nc1ccc(S(=O)(=O)NCCc2ccccc2)cc1)c1ccc(Br)o1 | 6.4 | 20.6* | -1.1 | -1.2 | -4.2 | 1.9 | 0.7
Cc1cccc(CCNC(=O)CCc2nc(-c3ccccc3F)no2)c1 | 4.0 | 20.5* | 7.3 | 0.4 | 3.4 | 1.3 | 0.7
COc1ccc(/C=N/NC(=O)c2ccn[nH]2)cc1COc1ccc(Cl)cc1 | 6.8 | 20.1* | 1.1 | 0.4 | -3.6 | 5.1 | 3.1
Nc1ccc(S(=O)(=O)N2CCC(Cc3ccccc3)CC2)cc1 | 3.5 | 13.5 | 1.7 | 0.1 | -4.3 | . | .
CC(C)(C)S(=O)N1Cc2cc(C(=O)N[C@@H]3CCN(Cc4ccccc4)C3)nc(-c3cccc(-c4cc5ccccc5o4)c3)c2[C@@H]1CCO (some centres not stated) | 6.1 | 20.1* | -5.0 | -0.3 | -4.9 | 17.6 | 8.6
C=CCn1c(NCc2cc(C)ccc2O)nc2ccccc21 | 0.1 | -1.4 | 2.8 | 2.8 | -3.0 | . | .
CN(C)S(=O)(=O)NCCNC(=O)c1cc(OCC(F)(F)F)ccc1OCC(F)(F)F | -5.5 | -9.2 | 3.8 | -0.9 | -2.2 | . | .
Cc1sc2ncnc(N3CCC(C(=O)NNC(=O)COc4ccccc4Cl)CC3)c2c1C | -0.1 | 25.6* | 5.0 | -0.2 | -7.6 | 2.6 | 2.0
CCOC(=O)c1cc(-c2ccccc2C)n(CC2CC(c3ccc(OC)cc3)=NO2)n1 (configuration not stated) | 7.8 | 22.8* | 6.1 | -0.1 | 5.4 | 0.9 | 0.1
Cc1ccc(C)c(NC(=O)CSc2nc3c(c(=O)n2C)SC(C)C3)c1 (configuration not stated) | 0.3 | -2.7 | 0.4 | -0.7 | 0.1 | . | .

Bioassay records: PubChem, The Scripps Research Institute Molecular Screening Center
